{"source": "ChEMBL document CHEMBL1687753", "about": "“Mitochondrial DNA depletion and respiratory chain activity in primary human subcutaneous adipocytes treated with nucleoside analogue reverse transcriptase inhibitors” (Antimicrob Agents Chemother, 2010)", "key": {"[1]": {"test": "Toxicity in human subcutaneous preadipocytes assessed as cell death at 3 uM after 30 days using […]", "type": "cell-based", "details": "720 h", "how_it_was_run": "(§1)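 Trypan blue exclusion counted by microscopy at each medium change every fifth day during 30 days of drug exposure in differentiating pooled preadipocytes. Final viability was calculated by excluding the cumulative percentage of dead cells. Five independent experiments.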"}, "[2]": {"test": "Toxicity in human subcutaneous preadipocytes assessed as acquisition of adipocyte shape at 3 uM after 30 days using oil red O fluorescence staining by conventional fluorescence microscopy", "type": "cell-based", "details": "720 h", "how_it_was_run": "(§2)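 On day 30 of differentiation with drug present from day 0, cells were fixed in 10% formalin and stained with 0.21% oil red O. Staining was viewed by fluorescence and light microscopy. For quantification, dye was extracted with isopropanol and read at 495 nm, also adjusted for viable cell number. Five independent experiments.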"}, "[3]": {"test": "Toxicity in human subcutaneous preadipocytes assessed as decrease of mitochondrial DNA abundance at 3 uM after 30 days by RT-PCR analysis", "type": "cell-based", "details": "720 h", "how_it_was_run": "(§3)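 mtDNA content of differentiated preadipocytes at day 30 or 60 of drug exposure was measured by real-time quantitative PCR with human-specific primers. Absolute copy numbers came from serial dilutions of plasmid standards. Three independent experiments.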"}, "Homo sapiens [4]": {"test_system": "Homo sapiens", "test": "Inhibition of electron transport protein complex 4 in human subcutaneous preadipocytes at 3 uM after 30 to 60 days by photometric analysis", "type": "cell-based", "how_it_was_run": "(§4)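 Pooled primary human abdominal subcutaneous preadipocytes induced to differentiate with drug (DMSO vehicle, ≤0.1%) added at day 0 and kept to day 30 or 60. Cells sonicated twice for 10 s; substrates added to lysates and conversion by complexes I+III, II+III, IV, V and citrate synthase read photometrically at 37°C. Three independent experiments.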"}, "Homo sapiens [5]": {"test_system": "Homo sapiens", "test": "Inhibition of electron transport protein complex 5 in human subcutaneous preadipocytes at 3 uM after 30 to 60 days by photometric analysis", "type": "cell-based", "how_it_was_run": "as §4"}, "[6]": {"test": "Toxicity in human subcutaneous preadipocytes assessed as decrease of C/EBPalpha expression at 3 uM after 18 days by RT-PCR analysis", "type": "cell-based", "details": "432 h", "how_it_was_run": "(§5)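 Differentiating preadipocytes were harvested at day 18. RNA from three plates was pooled and reverse transcribed, and qRT-PCR was run with 42 cycles of 94/55/72°C. Values were normalized to transferrin receptor or beta-actin by standard curve. Triplicates from three independent experiments.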"}, "[7]": {"test": "Toxicity in human subcutaneous preadipocytes assessed as decrease of insulin-sensitizing adipokine expression at 3 uM after 30 days by RT-PCR analysis", "type": "cell-based", "details": "720 h", "how_it_was_run": "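Adiponectin mRNA at day 30 was measured by qRT-PCR normalized to transferrin receptor or beta-actin, using pooled RNA and cDNA. Triplicates from three independent experiments.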"}, "Homo sapiens [8]": {"test_system": "Homo sapiens", "test": "Inhibition of electron transport protein complex 2/3 in human subcutaneous preadipocytes at 3 uM after 30 to 60 days by photometric analysis", "type": "cell-based", "how_it_was_run": "as §4"}, "[9]": {"test": "Toxicity in human subcutaneous preadipocytes assessed as decrease of cell viability measured every 5 days at 3 uM after 30 days using […]", "type": "cell-based", "details": "720 h", "how_it_was_run": "as §1"}, "[10]": {"test": "Toxicity in human subcutaneous preadipocytes assessed as effect on mitochondrial mass at 3 uM after 30 days using […] by flow cytometry analysis", "type": "cell-based", "details": "720 h"}, "Homo sapiens [11]": {"test_system": "Homo sapiens", "test": "Inhibition of citrate synthase in human subcutaneous preadipocytes at 3 uM after 30 to 60 days by photometric analysis", "type": "cell-based", "how_it_was_run": "as §4"}, "[12]": {"test": "Toxicity in human subcutaneous preadipocytes assessed as effect on mitochondrial membrane potential at 3 uM after 30 days using JC-1 red/green fluorescence dye by flow cytometry analysis", "type": "cell-based", "details": "720 h", "how_it_was_run": "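Pooled primary human subcutaneous preadipocytes (passage ≤4) were differentiated with drug or DMSO vehicle from day 0 and cultured 30 days. Staining with the JC-1 kit was followed by flow cytometry, and the JC-1 red/green fluorescence intensity ratio was used as the membrane potential read-out. CCCP served as the depolarization control. Three independent experiments, means ± SEM.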"}, "[13]": {"test": "Toxicity in human subcutaneous preadipocytes assessed as decrease of adiponectin expression at 3 uM after 30 days by ELISA", "type": "cell-based", "details": "720 h", "how_it_was_run": "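Adiponectin secreted into the medium over days 25 to 30 of drug exposure in differentiating preadipocytes was measured by sandwich ELISA of culture supernatant. Three independent experiments.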"}, "Homo sapiens [14]": {"test_system": "Homo sapiens", "test": "Inhibition of electron transport protein complex 1/3 in human subcutaneous preadipocytes at 3 uM after 30 to 60 days by photometric analysis", "type": "cell-based", "how_it_was_run": "as §4"}, "[15]": {"test": "Toxicity in human subcutaneous preadipocytes assessed as decrease of mitochondrial DNA copy number per cell at 3 uM after 60 days by RT-PCR analysis", "type": "cell-based", "set-up": "scale not given: the % may be the effect or the level left", "details": "1440 h", "how_it_was_run": "as §3"}, "[16]": {"test": "Toxicity in human subcutaneous preadipocytes assessed as decrease of cell cultures at 3 uM after 30 days using oil red O fluorescence staining by conventional fluorescence microscopy", "type": "cell-based", "details": "720 h", "how_it_was_run": "as §2"}, "[17]": {"test": "Toxicity in human subcutaneous preadipocytes assessed as decrease of C/EBPalpha expression at 0.1 uM after 18 days by RT-PCR analysis", "type": "cell-based", "details": "432 h", "how_it_was_run": "as §5"}, "[18]": {"test": "Toxicity in human subcutaneous preadipocytes assessed as triacylglyceride droplets at 3 uM after 30 days using oil red O fluorescence staining by conventional fluorescence microscopy", "type": "cell-based", "details": "720 h", "how_it_was_run": "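Preadipocytes were differentiated with a hormone cocktail (IBMX for the first 7 days, dexamethasone, insulin, indomethacin; high-glucose DMEM for days 0–18), with drug or vehicle present from day 0 to day 30. Cells were fixed in 10% formalin, stained with 0.21% oil red O in 60% isopropanol, and imaged by fluorescence microscopy. Quantification was by isopropanol extraction at 495 nm, optionally adjusted for viable cells.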"}, "[19]": {"test": "Toxicity in human subcutaneous preadipocytes assessed as decrease of PPARgamma expression at 3 uM after 18 days by RT-PCR analysis", "type": "cell-based", "details": "432 h", "how_it_was_run": "as §5"}, "[20]": {"test": "Toxicity in fully differentiated human subcutaneous preadipocytes assessed as cell death at 3 uM after 30 days using […] by conventional fluorescence microscopy", "details": "720 h", "how_it_was_run": "as §1"}, "[21]": {"test": "Toxicity in human subcutaneous preadipocytes assessed as decrease of mitochondrial DNA abundance at 3 uM after 60 days by RT-PCR analysis", "type": "cell-based", "details": "1440 h", "how_it_was_run": "as §3"}, "[22]": {"test": "Toxicity in human subcutaneous preadipocytes assessed as decrease of PPARgamma expression at 0.1 uM after 18 days by RT-PCR analysis", "type": "cell-based", "details": "432 h", "how_it_was_run": "as §5"}}, "note": "The source made the active and inactive calls. The rule behind the calls is not given here."}
{"smiles": "Cc1cn([C@H]2C=C[C@@H](CO)O2)c(=O)[nH]c1=O", "note": "[STAVUDINE]", "values": [{"measurement": "Activity", "setting": "[1]", "result": "Toxic"}, {"measurement": "Activity", "setting": "[2]", "result": "Non-toxic"}, {"measurement": "Activity", "setting": "[3]", "result": "Toxic"}, {"measurement": "inhibition", "setting": "Homo sapiens [4]", "result": "inactive"}, {"measurement": "inhibition", "setting": "Homo sapiens [5]", "result": "inactive"}, {"measurement": "Activity", "setting": "[6]", "result": "Non-toxic"}, {"measurement": "Activity", "setting": "[7]", "result": "Non-toxic"}, {"measurement": "inhibition", "setting": "Homo sapiens [8]", "result": "inactive"}, {"measurement": "Activity", "setting": "[9]", "result": "Toxic"}, {"measurement": "Activity", "setting": "[10]", "result": "Non-toxic"}, {"measurement": "inhibition", "setting": "Homo sapiens [11]", "result": "inactive"}, {"measurement": "Activity", "setting": "[12]", "result": "Non-toxic"}, {"measurement": "Activity", "setting": "[13]", "result": "Non-toxic"}, {"measurement": "inhibition", "setting": "Homo sapiens [14]", "result": "inactive"}, {"measurement": "Activity", "setting": "[15]", "result": 50, "unit": "%"}, {"measurement": "Activity", "setting": "[16]", "result": "Toxic"}, {"measurement": "Activity", "setting": "[17]", "result": "Non-toxic"}, {"measurement": "Activity", "setting": "[18]", "result": "Non-toxic"}, {"measurement": "Activity", "setting": "[19]", "result": "Non-toxic"}, {"measurement": "Activity", "setting": "[20]", "result": "Toxic"}, {"measurement": "Activity", "setting": "[21]", "result": "Toxic"}, {"measurement": "Activity", "setting": "[22]", "result": "Non-toxic"}]}
